# Experimental data reported in PubChem BioAssay.
# Active and inactive are the calls of the source.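 Rule for the calls, unless noted: active = fluorescence slope higher than the sample average by over 3 SD (cut at about -0.22 in these data, passing the limit was not always enough); inactive = the rest.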
# What was measured:
# [1] = inhibitors of TNFa-induced NFkB p65 translocation, primary screen, imaging, HUVEC, MLSMR starter and 10KST1 sets (AID 438;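 active = inhibition above 20% together with a positive visual image hit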;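 note: compound added about 3h40 before a 20 min TNFalpha stimulation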;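 for inhibition: signal is the nuclear over cytoplasmic p65 intensity ratio per well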); settings: HUVEC TNFa-induced p65 nuclear translocation; cell count: measured here: nuclei count (cytotoxicity indicator), at 2.08 µM; inhibition: at 2 µM, stronger effect = higher value, 0% TNFa-plus-vehicle, 100% no-TNFa wells
# [2] = endothelial E-selectin expression blockers – imaging, HUVEC, immunofluorescence, MLSMR starter and 10KST1 sets, primary screen (AID 487;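 active = visually confirmed hit in the image check and inhibition above 20%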;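 for inhibition: signal is fraction of cell area covered by stained E-selectin grains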;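 for nuclei count: 100% = median nuclei count of all wells on the same plate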); settings: HUVEC TNFalpha-induced E-selectin immunofluorescence imaging, at 2 µM; inhibition: stronger effect = higher value; nuclei count: measured here: cell number, toxicity
# [3] = Primary imaging screen for DUSP6 inhibitors that restore phospho-Erk in transfected HeLa cells, chemical complementation (AID 609;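 active = compounds giving at least 50% inhibition in the cell-based MKP-3 phosphatase rescue imaging test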;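 for inhibition: phospho-Erk level distribution per well compared with pooled transfected vehicle control wells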); settings: HeLa MKP-3 transfected, phospho-Erk imaging KS statistic, at 10 µM, cells stimulated with TPA for 15 min
# [4] = target: Dual specificity protein phosphatase 6 (Homo sapiens) (UniProt Q16828); assay: as above; settings: HeLa MKP-3 transfected, phospho-Erk imaging KS statistic; at 10 µM; stronger effect = higher value; cells stimulated with TPA for 15 min
# [5] = target: Voltage-gated potassium channel subunit beta-2 (Rattus norvegicus) (UniProt P62483); assay: inhibitors of rat Kvbeta2 reductase activity – biochemical, NADPH fluorescence, primary screen (AID 622); settings: recombinant KvBeta, 4-cyanobenzaldehyde reduction, at 10 µM, stronger effect = higher value;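 note: slope of raw intensity against log time taken from 70 to 1610 s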
# [6] = target: Voltage-gated potassium channel subunit beta-2 (Rattus norvegicus) (UniProt P62483); assay: enhancers of rat Kvbeta2 NADPH turnover – biochemical, NADPH fluorescence, primary screen (AID 623;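 active = NADPH fluorescence slope more negative than the mean of all samples by about 3 SD, 99.7% confidence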;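 note: fluorescence intensity change per second fitted from 20 to 320 s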); settings: Recombinant KvBeta, NADPH fluorescence decrease slope, 10 min; at 10 µM; stronger effect = lower value
# [7] = target: Muscarinic acetylcholine receptor M4 (Homo sapiens) (UniProt P08173); assay: M4-linked GIRK flux change, two-sided – cell-based, HEK293 M4/GIRK, thallium flux, BTC-AM, M4 allosteric agonist project, primary screen (AID 625;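 active = fluorescence slope after compound addition differing from the mean of all tested samples at 99.7% confidence, mostly higher but some lower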;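 note: thallium influx through GIRK channels coupled to M4 in HEK293 cells with BTC-AM dye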); settings: at 10 µM, actives lie on both sides
# In short: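 Material: M4/GIRK1/GIRK2 stable HEK293 cell line. Medium: pH 7.3 thallium assay buffer. Dosing: single compound concentration, 10 µM final. Schedule: 1 h dye loading, 2 min kinetic read. Measured by: kinetic fluorescence with BTC-AM dye. Read-out: post-addition slope, 15–24 s, of baseline-normalized fluorescence. Benchmarks: carbachol and DMSO controls.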
# [8] = inhibitors of larval lipid processing in zebrafish, primary screen, whole organism, PED6 fluorescence, gall bladder and intestine (AID 686;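 active = a full or partial loss of lipid-probe fluorescence in the fish gall bladder, intestine or both, judged by eye; inactive = no fluorescence loss, or compound toxic to the fish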;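 note: larvae 5 to 7 days old with five fish per well; signal comes from phospholipase A2 cleavage of quenched PED6 carried via bile; overnight exposure to compound and PED6 before scoring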); settings: Zebrafish larvae PED6 lipid processing, fluorescence scoring; screened at 20 µM (by protocol)
# In short: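 System: live zebrafish larvae aged 5-7 days, whole organism; measure: graded gall bladder and intestinal fluorescence inhibition per well; incubation: overnight exposure; reagent: ingested quenched lipid PED6 at 100 nM; signal: By-eye fluorescence microscopy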
# [9] = loss of swimming-algae plug formation – whole organism, Chlamydomonas reinhardtii, WT vs cilia-less mutant, absorbance, 96-well, primary screen (AID 463189;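 active = inhibition at or above 50% relative to wild type and mutant plate controls; inactive = inhibition below 50%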;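 note: 0% = wild type cc124 cells in DMSO and 100% = ciliumless bld1 mutant cells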); settings: Chlamydomonas reinhardtii gravitaxis, OD600 absorbance, 2 days; at 10 µM; stronger effect = higher value
# [10] = measured here: cell density z-score
# [11] = measured here: nuclear c-Myc green intensity z-score
# [12] = measured here: nuclear pErk red intensity z-score, stronger effect = higher value
# Sequence of Voltage-gated potassium channel subunit beta-2 (Rattus norvegicus) (P62483 whole entry, looked up): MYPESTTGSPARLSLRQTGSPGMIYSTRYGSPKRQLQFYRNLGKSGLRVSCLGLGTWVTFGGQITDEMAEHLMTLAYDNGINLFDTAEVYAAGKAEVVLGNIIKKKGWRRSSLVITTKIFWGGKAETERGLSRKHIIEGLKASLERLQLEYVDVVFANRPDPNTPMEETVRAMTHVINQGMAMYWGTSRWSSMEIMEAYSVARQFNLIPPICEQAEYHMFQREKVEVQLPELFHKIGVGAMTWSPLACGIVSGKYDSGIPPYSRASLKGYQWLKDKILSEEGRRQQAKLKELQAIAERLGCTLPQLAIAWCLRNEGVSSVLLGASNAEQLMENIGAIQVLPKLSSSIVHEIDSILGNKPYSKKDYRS
# Sequence of Dual specificity protein phosphatase 6 (Homo sapiens) (Q16828 whole entry, looked up): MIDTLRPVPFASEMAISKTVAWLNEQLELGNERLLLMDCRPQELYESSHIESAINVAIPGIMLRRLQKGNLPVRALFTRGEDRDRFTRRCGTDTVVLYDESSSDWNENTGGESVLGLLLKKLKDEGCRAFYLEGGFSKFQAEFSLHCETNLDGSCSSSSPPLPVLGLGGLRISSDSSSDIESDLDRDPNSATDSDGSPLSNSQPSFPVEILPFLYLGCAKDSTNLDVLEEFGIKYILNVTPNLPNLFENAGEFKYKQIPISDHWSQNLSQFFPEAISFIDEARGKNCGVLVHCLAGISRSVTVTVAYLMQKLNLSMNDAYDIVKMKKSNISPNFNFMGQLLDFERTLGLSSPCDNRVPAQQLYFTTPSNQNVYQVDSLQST
# Sequence of Muscarinic acetylcholine receptor M4 (Homo sapiens) (P08173 whole entry, looked up): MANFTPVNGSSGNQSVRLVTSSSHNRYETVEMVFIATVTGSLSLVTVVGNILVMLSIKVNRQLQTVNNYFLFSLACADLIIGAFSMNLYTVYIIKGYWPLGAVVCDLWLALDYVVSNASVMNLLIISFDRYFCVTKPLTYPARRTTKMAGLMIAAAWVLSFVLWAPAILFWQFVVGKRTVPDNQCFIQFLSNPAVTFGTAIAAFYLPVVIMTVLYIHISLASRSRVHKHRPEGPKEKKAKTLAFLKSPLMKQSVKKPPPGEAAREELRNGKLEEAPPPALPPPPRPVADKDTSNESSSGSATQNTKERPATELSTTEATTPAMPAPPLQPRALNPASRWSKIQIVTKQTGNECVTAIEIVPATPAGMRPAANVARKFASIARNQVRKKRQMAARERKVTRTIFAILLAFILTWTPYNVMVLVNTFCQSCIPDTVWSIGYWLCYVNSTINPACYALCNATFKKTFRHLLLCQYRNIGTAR
Compound,cell count [1],inhibition [1],inhibition [2],nuclei count [2],"z-score [3, 10]","z-score [3, 11]","z-score [3, 12]",inhibition [4],fluorescence slope [5],NADPH fluorescence slope [6],fluorescence slope [7],outcome [8],inhibition [9]
Cc1cccc(-c2nc(C#N)c(NC3CCCCC3)o2)c1,373,-5.1% (inactive),-71.9% (inactive),134%,1.1,-0.201,-0.602,9.82% (inactive),-0.492 (inactive),-0.000119 (inactive),0.00501 (inactive),inactive,-0.036% (inactive)
Cc1cc(C)n(CC2CC(=O)N(c3ccc(C)c(Cl)c3)C2=O)n1 (centres undefined),597,-3.7% (inactive),19% (inactive),93.4%,1.31,-0.417,0.186,12.8% (inactive),-0.517 (inactive),-2.4e-05 (inactive),0.00527 (inactive),inactive,-14.7% (inactive)
CCCCSc1nc(N)c(C#N)c(-c2cccs2)c1C#N,652,-3.4% (inactive),-1.9% (inactive),141%,1.43,0.907,-0.946,-4.7% (inactive),-0.432 (inactive),-1.7e-05 (inactive),0.00886 (inactive),inactive,-8.35% (inactive)
Cc1ccccc1COc1ccc(/C(O)=C2/C(=O)C(=O)N(CCCn3ccnc3)C2c2ccco2)cc1 (centres undefined),642,-2.1% (inactive),-23.1% (inactive),171%,-1.5,-0.323,2.13,9.37% (inactive),-0.48 (inactive),-0.00012 (inactive),0.00521 (inactive),inactive,13.6% (inactive)
Cc1cc(O)ccc1-c1cnc2ccccc2n1,695,2% (inactive),-163% (inactive),166%,-0.391,1.61,0.545,-6.06% (inactive),-0.482 (inactive),-6.2e-05 (inactive),0.00527 (inactive),inactive,-11.2% (inactive)
O=C(c1ccccc1)c1cc(-c2ccccc2)on1,589,-3.4% (inactive),-39.7% (inactive),118%,-0.313,-0.603,0.519,-13.3% (inactive),-0.41 (inactive),-7.5e-05 (inactive),0.00548 (inactive),inactive,-6.04% (inactive)
COc1ccc(/C(O)=C2\C(=O)C(=O)N(c3cc(C)on3)C2c2ccccc2OC)cc1C (centres undefined),556,-11.7% (inactive),9.9% (inactive),118%,-1.41,-1.49,-1.43,-8.27% (inactive),-0.473 (inactive),-2.1e-05 (inactive),0.00597 (inactive),inactive,-0.426% (inactive)
CC1(C)CC(=O)C(C=NCCN2CCN(CCc3ccccc3)CC2)=C(O)C1,367,-0.8% (inactive),-22.3% (inactive),94.1%,-1.16,0.888,-1.15,-2.69% (inactive),-0.506 (inactive),1.2e-05 (inactive),0.00481 (inactive),inactive,-9.36% (inactive)
Cc1nn(CC(N)=O)c(=O)c2ccccc12,579,-2.9% (inactive),-62.8% (inactive),142%,2.22,-0.838,0.00121,10.9% (inactive),-0.485 (inactive),-0.00011 (inactive),0.00427 (inactive),inactive,-4.61% (inactive)
CCOC(=O)NC(Nc1cc(C)on1)(C(F)(F)F)C(F)(F)F,705,-7.9% (inactive),-70% (inactive),169%,-0.319,1.98,0.812,-11.4% (inactive),-0.465 (inactive),-3.9e-05 (inactive),0.00511 (inactive),inactive,-3.89% (inactive)
CC1(C)CC(=O)C2=C(C1)OC(N)=C(C#N)C21C(=O)N(CN2CCOCC2)c2ccccc21 (centres undefined),371,-2.9% (inactive),-122% (inactive),138%,0.502,-1.1,-1.15,19.4% (inactive),-0.479 (inactive),-3.3e-05 (inactive),0.00562 (inactive),inactive,36.4% (inactive)
CCCC(CCC(=O)Nc1ccc(C(=O)OCC)cc1)C(=O)O (centres undefined),368,-0.1% (inactive),-147% (inactive),152%,-0.648,0.519,-0.661,20.2% (inactive),-0.484 (inactive),-4.5e-05 (inactive),0.0051 (inactive),inactive,-0.026% (inactive)
COC(=O)c1ccc(C2/C(=C(/O)c3ccc(OC)cc3)C(=O)C(=O)N2Cc2ccco2)cc1 (centres undefined),603,-5.8% (inactive),-47.8% (inactive),96.4%,-1.62,0.429,-2.41,-4.59% (inactive),-0.4 (inactive),4.5e-06 (inactive),0.0058 (inactive),inactive,-8.72% (inactive)
